Data taken from ChEMBL document CHEMBL3045496, “Antifeedant activity of ethanolic extract from Flourensia oolepis and isolation of pinocembrin as its active principle compound” (2009).
The source made the active and inactive calls. No cut-off for these calls is given here.

What was measured:
Spodoptera litura = assay: Antifeedant activity against third-instar Spodoptera litura assessed per cm2 leaf disk; assay type: functional
Epilachna [1] = assay: Antifeedant activity against third-instar Epilachna paenulata measured assessed per cm2 leaf disk; assay type: functional
Epilachna [2] = assay: Antifeedant activity against third-instar Epilachna paenulata measured assessed per cm2 leaf disk after 24 hr by leaf disk choice test; assay type: functional
Summary of the method: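 Two Cucurbita maxima seedling cotyledons in a Petri dish under a glass disk with two 1 cm2 holes: one solvent-treated, one solvent-control. A single larva is placed equidistant between them and feeds for 24 h. Area eaten is estimated visually by quarters, always by the same operator. AI% = [1−(T/C)]×100; means of 10 replicates.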

Xanthogaleruca luteola [3] = assay: Antifeedant activity against adult Xanthogaleruca luteola assessed per cm2 leaf disk after 24 hr by leaf-disk choice test
Epilachna [4] = assay: Antifeedant activity against third-instar Epilachna paenulata measured at 100 ug/cm2 leaf disk after 24 hr by leaf-disk choice test relative to control; assay type: functional
Epilachna [5] = assay: Antifeedant activity against third-instar Epilachna paenulata measured at 50 ug/cm2 leaf disk after 24 hr by leaf-disk choice test relative to control; assay type: functional
Epilachna [6] = assay: Antifeedant activity against third-instar Epilachna paenulata measured at 10 ug/cm2 leaf disk after 24 hr by leaf-disk choice test relative to control; assay type: functional
Epilachna [7] = assay: Antifeedant activity against third-instar Epilachna paenulata measured at 5 ug/cm2 leaf disk after 24 hr by leaf-disk choice test relative to control; assay type: functional
Epilachna [8] = assay: Antifeedant activity against third-instar Epilachna paenulata measured at 1 ug/cm2 leaf disk after 24 hr by leaf disk choice test relative to control; assay type: functional
Spodoptera frugiperda [9] = assay: Antifeedant activity against third-instar Spodoptera frugiperda (fall armyworm) assessed per cm2 leaf disk after 3 to 4 hr by leaf-disk choice test; assay type: functional
Spodoptera frugiperda [10] = assay: Antifeedant activity against third-instar Spodoptera frugiperda (fall armyworm) measured at 100 ug/cm2 leaf disk after 3 to 4 hr by leaf-disk choice test relative to control; assay type: functional
Summary of the method: (§1)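 Two-choice leaf-disk assay with third-instar larvae collected in the field and kept on pumpkin for 2–3 days beforehand. Treated and solvent-control 1 cm2 disks of C. maxima cotyledon are offered together, and the area of each consumed (0–100%) is scored visually by quarters by the same operator. AI% = [1−(T/C)]×100; means of 10 replicates.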

Spodoptera frugiperda [11] = assay: Antifeedant activity against third-instar Spodoptera frugiperda (fall armyworm) measured at 50 ug/cm2 leaf disk after 3 to 4 hr by leaf-disk choice test relative to control; assay type: functional; summary of the method: as §1
Spodoptera frugiperda [12] = assay: Antifeedant activity against third-instar Spodoptera frugiperda (fall armyworm) measured at 10 ug/cm2 leaf disk after 3 to 4 hr by leaf-disk choice test relative to control; assay type: functional; summary of the method: as §1
Spodoptera frugiperda [13] = assay: Antifeedant activity against third-instar Spodoptera frugiperda (fall armyworm) measured at 5 ug/cm2 leaf disk after 3 to 4 hr by leaf-disk choice test relative to control; assay type: functional; summary of the method: as §1
Xanthogaleruca luteola [14] = assay: Antifeedant activity against adult Xanthogaleruca luteola measured at 5 ug/cm2 leaf disk after 24 hr by leaf-disk choice test relative to control
Xanthogaleruca luteola [15] = assay: Antifeedant activity against adult Xanthogaleruca luteola measured at 1 ug/cm2 leaf disk after 24 hr by leaf-disk choice test relative to control
Xanthogaleruca luteola [16] = assay: Antifeedant activity against adult Xanthogaleruca luteola measured at 50 ug/cm2 leaf disk after 24 hr by leaf-disk choice test relative to control
Xanthogaleruca luteola [17] = assay: Antifeedant activity against adult Xanthogaleruca luteola measured at 10 ug/cm2 leaf disk after 24 hr by leaf-disk choice test relative to control
Xanthogaleruca luteola [18] = assay: Antifeedant activity against adult Xanthogaleruca luteola measured at 100 ug/cm2 leaf disk after 24 hr by leaf-disk choice test relative to control

COc1c(OC)c(O)c2c(=O)c(OC)c(-c3ccccc3)oc2c1OC gave an ED50 (Spodoptera litura) of 7.16 µg.
COc1ccc(-c2oc3c(OC)c(OC)c(OC)c(O)c3c(=O)c2OC)cc1 [5-HYDROXYAURANETIN] was tested, and the ED50 (Spodoptera litura) was 42.8 µg.
For C[C@@H]1CC[C@H]2[C@@H](C)C(=O)O[C@@H]3O[C@@]4(C)CC[C@@H]1[C@]32OO4 [ARTEMISININ], the ED50 (Epilachna [1]) was 14.7 µg.
In the case of C/C=C(\C)C(=O)O[C@H]1C[C@@H](OC(C)=O)[C@@]2(C(=O)OC)CO[C@H]3[C@@H](O)[C@@](C)([C@]45O[C@@]4(C)[C@@H]4C[C@H]5O[C@@H]5OC=C[C@@]54O)[C@H]4[C@]1(CO[C@]4(O)C(=O)OC)[C@@H]32 [AZADIRACHTIN A], the ED50 (Epilachna [2]) is reported as 0.59 µg.
Oc1cc(O)c2c(c1)OC(c1ccc(O)c(O)c1)C(O)C2 (configuration not stated) [CATECHIN] showed an ED50 (Epilachna [2]) of 47.6 µg and an ED50 (Xanthogaleruca luteola [3]) of 50.22 µg.
Work on O=c1cc(-c2ccccc2)oc2cc(O)cc(O)c12 [CHRYSIN] yielded an ED50 (Spodoptera litura) of 635 µg.
Compound O=c1cc(-c2ccccc2)oc2ccccc12 [FLAVONE] has an ED50 (Spodoptera litura) of 24.6 µg.
CC(=O)O[C@@H]1C[C@H](O)[C@@]23COC(O)[C@]1(C)[C@@H]2C[C@@H](O)[C@]1(C)[C@@H]3[C@H](O)C(=O)[C@@]2(C)[C@H](c3ccoc3)C[C@H]3O[C@@]312 (some centres not stated) [MELIARTENIN] was tested, and the ED50 (Epilachna [1]) was 0.8 µg.
With O=C1C[C@@H](c2ccc(O)cc2)Oc2cc(O)cc(O)c21 [NARINGENIN] the ED50 (Epilachna [2]) was 160.15 µg.
Compound O=C1C[C@@H](c2ccccc2)Oc2cc(O)cc(O)c21 [PINOCEMBRIN] has an AFI (Epilachna [4]) of 99.1%, an AFI (Epilachna [5]) of 90% and an AFI (Epilachna [6]) of 62%. For the same compound, the AFI (Epilachna [7]) was 21%, the AFI (Epilachna [8]) was 12% and the ED50 (Spodoptera frugiperda [9]) was 8.86 µg. For the same compound, the ED50 (Epilachna [2]) was 7.98 µg, the AFI (Spodoptera frugiperda [10]) was 92% and the AFI (Spodoptera frugiperda [11]) was 91%. The AFI (Spodoptera frugiperda [12]) was 70%, the AFI (Spodoptera frugiperda [13]) was 21% and the ED50 (Xanthogaleruca luteola [3]) was 6.13 µg. For the same compound, the AFI (Xanthogaleruca luteola [14]) was 62%, the AFI (Xanthogaleruca luteola [15]) was 0% and the AFI (Xanthogaleruca luteola [16]) was 94%. The AFI (Xanthogaleruca luteola [17]) was 62% and the AFI (Xanthogaleruca luteola [18]) was 98%.
In the case of O=c1c(O)c(-c2ccc(O)c(O)c2)oc2cc(O)cc(O)c12 [QUERCETIN], the ED50 (Epilachna [2]) is reported as 9.26 µg, the Activity (Spodoptera litura) is reported as “inactive” and the ED50 (Xanthogaleruca luteola [3]) is reported as 178.52 µg.
Compound C=C(C)[C@H]1Cc2c(ccc3c2O[C@@H]2COc4cc(OC)c(OC)cc4[C@@H]2C3=O)O1 [ROTENONE] has an ED50 (Spodoptera litura) of 59.1 µg.
With CC(=O)O[C@@H]1C[C@H](O)[C@@]23CO[C@@H](O)[C@]1(C)[C@@H]2C[C@@H](O)[C@]1(C)[C@@H]3C(=O)[C@H](OC(C)=O)[C@@]2(C)[C@H](c3ccoc3)C[C@H]3O[C@]321 [TOOSENDANIN] the ED50 (Epilachna [1]) was 3.69 µg.
